Experimental data from PubChem BioAssay.
Calls of active or inactive are those of the source.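 The calls were made as follows, unless noted: active = NADPH fluorescence slope more negative than the mean of all samples by about 3 SD, 99.7% confidence; inactive = the rest.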

Columns and labels:
[1] = inhibitors of TNFa-induced NFkB p65 translocation, primary screen, imaging, HUVEC, MLSMR starter and 10KST1 sets (AID 438;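 active = inhibition above 20% together with a positive visual image hit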;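 also: compound added about 3h40 before a 20 min TNFalpha stimulation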;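 as to inhibition: signal is the nuclear over cytoplasmic p65 intensity ratio per well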); details: HUVEC TNFa-induced p65 nuclear translocation; cell count: measured here: nuclei count (cytotoxicity indicator), at 2.08 µM; inhibition: at 2 µM, stronger effect = higher value, 0% TNFa-plus-vehicle, 100% no-TNFa wells
[2] = reduction of polyQ htt aggregates in cells – imaging, exon1htt(103Q)mCFP cells, high-content imaging, primary screen (AID 483;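 active = visual image review flags a hit and inhibition of aggregation exceeds 20%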;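 also: compound exposure lasted 3 days before fixation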;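 as to nuclei count: percent of the per-plate median nuclei count of sample wells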); details: exon1htt(103Q)mCFP cell line, aggregate imaging, at 2 µM; inhibition of aggregation: stronger effect = higher value; nuclei count: measured here: cell count, toxicity
[3] = endothelial E-selectin expression blockers – imaging, HUVEC, immunofluorescence, MLSMR starter and 10KST1 sets, primary screen (AID 487;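 active = visually confirmed hit in the image check and inhibition above 20%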;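 as to inhibition: signal is fraction of cell area covered by stained E-selectin grains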;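 as to nuclei count: 100% = median nuclei count of all wells on the same plate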); details: HUVEC TNFalpha-induced E-selectin immunofluorescence imaging, at 2 µM; inhibition: stronger effect = higher value; nuclei count: measured here: cell number, toxicity
[4] = molecular target: Voltage-gated potassium channel subunit beta-2 (Rattus norvegicus) (UniProt P62483); test: inhibitors of rat Kvbeta2 reductase activity – biochemical, NADPH fluorescence, primary screen (AID 622;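 active = fluorescence slope higher than the sample average by over 3 SD, cut at about -0.22 in these data, passing the limit was not always enough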;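 also: slope of raw intensity against log time taken from 70 to 1610 s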); details: recombinant KvBeta, 4-cyanobenzaldehyde reduction, at 10 µM, stronger effect = higher value
Chain of Voltage-gated potassium channel subunit beta-2 (Rattus norvegicus) (P62483 whole entry, looked up): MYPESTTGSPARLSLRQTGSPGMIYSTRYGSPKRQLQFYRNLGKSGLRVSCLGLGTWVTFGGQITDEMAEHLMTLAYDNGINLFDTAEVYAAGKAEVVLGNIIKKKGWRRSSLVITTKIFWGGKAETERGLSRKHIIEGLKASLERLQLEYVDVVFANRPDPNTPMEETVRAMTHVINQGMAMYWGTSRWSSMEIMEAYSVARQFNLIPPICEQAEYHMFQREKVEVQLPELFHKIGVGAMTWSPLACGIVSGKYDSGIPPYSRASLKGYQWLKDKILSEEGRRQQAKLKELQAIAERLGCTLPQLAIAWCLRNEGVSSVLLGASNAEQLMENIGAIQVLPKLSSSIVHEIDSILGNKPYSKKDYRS

[5] = molecular target: Voltage-gated potassium channel subunit beta-2 (Rattus norvegicus) (UniProt P62483); test: enhancers of rat Kvbeta2 NADPH turnover – biochemical, NADPH fluorescence, primary screen (AID 623); details: Recombinant KvBeta, NADPH fluorescence decrease slope, 10 min; at 10 µM; stronger effect = lower value;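 also: fluorescence intensity change per second fitted from 20 to 320 s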
[6] = molecular target: Muscarinic acetylcholine receptor M4 (Homo sapiens) (UniProt P08173); test: M4-linked GIRK flux change, two-sided – cell-based, HEK293 M4/GIRK, thallium flux, BTC-AM, M4 allosteric agonist project, primary screen (AID 625;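 active = fluorescence slope after compound addition differing from the mean of all tested samples at 99.7% confidence, mostly higher but some lower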;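 also: thallium influx through GIRK channels coupled to M4 in HEK293 cells with BTC-AM dye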); details: at 10 µM, actives lie on both sides
Chain of Muscarinic acetylcholine receptor M4 (Homo sapiens) (P08173 whole entry, looked up): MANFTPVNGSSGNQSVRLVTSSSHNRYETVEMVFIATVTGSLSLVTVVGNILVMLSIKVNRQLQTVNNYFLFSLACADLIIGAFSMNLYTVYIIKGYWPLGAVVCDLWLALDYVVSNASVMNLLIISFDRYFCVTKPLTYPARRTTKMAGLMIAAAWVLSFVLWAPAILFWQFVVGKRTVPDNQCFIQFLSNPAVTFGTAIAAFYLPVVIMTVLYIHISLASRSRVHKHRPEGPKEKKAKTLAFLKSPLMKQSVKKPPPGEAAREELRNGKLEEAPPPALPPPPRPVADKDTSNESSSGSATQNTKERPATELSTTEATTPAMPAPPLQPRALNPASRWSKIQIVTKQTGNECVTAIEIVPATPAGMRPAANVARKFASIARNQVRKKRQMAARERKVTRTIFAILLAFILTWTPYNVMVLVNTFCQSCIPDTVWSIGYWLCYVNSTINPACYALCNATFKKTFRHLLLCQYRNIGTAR
Outline: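 System: HEK293 cells with M4 receptor and GIRK channels | Incubation: Cells overnight at 37 °C, BTC-AM loading 1 h, reads 2 min total | Technique: Kinetic BTC-AM fluorescence sampled at 1 Hz, 10 s pre-addition baseline | Measure: Post-addition slope, 15–24 s, of baseline-normalized fluorescence | Control set: Carbachol positive, DMSO negative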

[7] = blockers of RIG-like receptor reporter activation – cell-based, Sendai virus stimulus, luciferase, 10K MLSCN set, TLR/RLR signaling modifier project, primary screen (AID 602276;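 active = inhibition at or above 50% at 10 µM; inactive = inhibition below 50%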;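 also: firefly luciferase from ISG56 promoter only with Renilla not read in this screen; 0% = Sendai virus plus DMSO and 100% = medium plus DMSO without virus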); details: HEK293 RL24 IRF3 luciferase reporter, at 10 µM, stronger effect = higher value
[8] = TLR3 IRF3 reporter activation blockers – cell-based, poly I:C stimulus, luciferase, 10K MLSCN set, primary screen (AID 602277;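 active = inhibition of the reporter signal at or above 50%; inactive = inhibition below 50%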); details: HEK293-TLR3 RL24 IRF3 luciferase reporter, at 10 µM, stronger effect = higher value

Row | Structure (SMILES) | cell count [1] | inhibition [1] | inhibition of aggregation [2] | nuclei count [2] [%] | inhibition [3] | nuclei count [3] [%] | fluorescence slope [4] | NADPH fluorescence slope [5] | fluorescence slope [6] | inhibition [7] | inhibition [8]
1 | CCCCn1nnnc1SCC(=O)N1CCN(C(=O)c2ccco2)CC1 | 247 | 2.6% (inactive) | 22.3% (inactive) | 72.2 | 15.1% (inactive) | 83.9 | -0.463 (inactive) | -3e-05 (inactive) | 0.00637 (inactive) | 7.65% (inactive) | 15.6% (inactive)
2 | COc1ccc(C(=O)Nn2c(SCC(=O)NCC3CCCO3)nc3ccccc3c2=O)cc1 (centres undefined) | 512 | -3.6% (inactive) | 13.2% (inactive) | 103 | -60.6% (inactive) | 106 | -0.511 (inactive) | -6.1e-05 (inactive) | 0.00522 (inactive) | 15.1% (inactive) | 49.1% (inactive)
3 | CC(=O)Nc1ccc(S(=O)(=O)n2cnc(C)c2)cc1 | 697 | -10.2% (inactive) | -20.6% (inactive) | 99.8 | -26.8% (inactive) | 118 | -0.584 (inactive) | 4.1e-05 (inactive) | 0.0072 (inactive) | -6.5% (inactive) | -8.68% (inactive)
4 | Cc1ccc(-c2cc(C(=O)N3CCCC3)no2)cc1 | 471 | 7.3% (inactive) | -20.5% (inactive) | 19.5 | -1.1% (inactive) | 106 | -0.585 (inactive) | 1.3e-05 (inactive) | 0.00612 (inactive) | -46.7% (inactive) | -130% (inactive)
5 | COC(=O)CCCCCNc1ccc(C(=O)OC)cc1N | 292 | 7.7% (inactive) | 12.1% (inactive) | 92.9 | -71.5% (inactive) | 122 | -0.341 (inactive) | -6.2e-05 (inactive) | 0.00505 (inactive) | 6.15% (inactive) | 18.3% (inactive)
6 | Cc1nc(=S)n(-c2ccccc2)[nH]1 | 638 | -5% (inactive) | 16.1% (inactive) | 113 | -31.2% (inactive) | 120 | -0.538 (inactive) | -1.9e-05 (inactive) | 0.00665 (inactive) | 11.3% (inactive) | 10.6% (inactive)
7 | O=C(COC(=O)c1ccc(S(=O)(=O)Nc2ccccc2)cc1)NCCN1C(=O)CSC1=O | 396 | -3.1% (inactive) | 2.9% (inactive) | 105 | -88.8% (inactive) | 117 | -0.372 (inactive) | -8.7e-05 (inactive) | 0.0079 (inactive) | 0.13% (inactive) | 19.9% (inactive)
8 | NC(=O)c1oc2ccc(Cl)cc2c1NC(=O)CN1CCOCC1 | 436 | 2.7% (inactive) | 3.6% (inactive) | 112 | -114% (inactive) | 123 | -0.53 (inactive) | -5.2e-05 (inactive) | 0.00578 (inactive) | 4.86% (inactive) | 1.98% (inactive)
9 | CCOc1cc(C2c3c(n[nH]c3C)C(=O)N2c2ccc(Br)cc2)ccc1O (centres undefined) | 572 | -2.3% (inactive) | 7.8% (inactive) | 109 | -89.9% (inactive) | 110 | -0.373 (inactive) | -8.6e-06 (inactive) | 0.00604 (inactive) | 30.1% (inactive) | 30% (inactive)
10 | N#CC(C(=O)C1CCCCC1)c1nc2ccccc2[nH]1 (centres undefined) | 723 | -2% (inactive) | -11.3% (inactive) | 101 | -107% (inactive) | 128 | -0.6 (inactive) | 3e-06 (inactive) | 0.00531 (inactive) | 4.07% (inactive) | -10.7% (inactive)
11 | O=C(Nc1ccncc1)c1cncc(Br)c1 | 718 | -3% (inactive) | -6.3% (inactive) | 98 | -153% (inactive) | 114 | -0.243 (inactive) | -9.4e-06 (inactive) | 0.00626 (inactive) | 1.8% (inactive) | 0.632% (inactive)
12 | COc1cccc(CN(C)CC(=O)NC(=O)NCc2ccco2)c1 | 608 | 2.7% (inactive) | -3.5% (inactive) | 101 | -58.6% (inactive) | 180 | -0.49 (inactive) | 2.9e-05 (inactive) | 0.00617 (inactive) | -13.4% (inactive) | -18.8% (inactive)
13 | CCOC(=O)C(CC)(CCC(=O)O)c1csc(N)n1 (centres undefined) | 518 | 9.6% (inactive) | -2.8% (inactive) | 91.6 | 14.4% (inactive) | 98.1 | -0.518 (inactive) | -3.9e-05 (inactive) | 0.00527 (inactive) | 13.6% (inactive) | 18% (inactive)
14 | CCOc1ccccc1N1CCN(c2nc(N)c(C#N)c(CC#N)c2C#N)CC1 | 687 | -1.7% (inactive) | -18.6% (inactive) | 88.7 | -68.9% (inactive) | 105 | -0.592 (inactive) | -1e-05 (inactive) | 0.00416 (inactive) | 20.4% (inactive) | 17.9% (inactive)
15 | Cn1c(=O)cc(SCC(=O)NCC2CCCO2)c2ccc(Cl)cc21 (centres undefined) | 467 | -11.6% (inactive) | 3.4% (inactive) | 107 | 26.9% (inactive) | 93.8 | -0.549 (inactive) | -3.4e-05 (inactive) | 0.00522 (inactive) | 10.3% (inactive) | 9.81% (inactive)
16 | c1nnc(NC2=NCCCCC2)s1 | 630 | -18.3% (inactive) | 0.1% (inactive) | 105 | 33.9% (inactive) | 124 | -0.346 (inactive) | -1.1e-05 (inactive) | 0.00597 (inactive) | -16.9% (inactive) | -29.4% (inactive)
17 | Clc1cccc(-c2nn3c(Cn4cnc5ccccc54)nnc3s2)c1 | 581 | 4.7% (inactive) | -6.1% (inactive) | 113 | -92.1% (inactive) | 130 | -0.432 (inactive) | -0.000274 (inactive) | 0.00396 (inactive) | 18.7% (inactive) | 21.6% (inactive)
18 | COC(=O)c1[nH]c2c(c1C)C(=O)CC(c1cccs1)C2 (centres undefined) | 315 | 4.5% (inactive) | -123% (inactive) | 2 | -126% (inactive) | 134 | -0.473 (inactive) | -2.2e-05 (inactive) | 0.00476 (inactive) | 34.9% (inactive) | 79.5% (active)
19 | Cn1c2c(c(=O)[nH]c1=O)C(NC(=O)c1ccco1)(C(F)(F)F)C(=O)N2 (centres undefined) | 618 | 8.2% (inactive) | -9.2% (inactive) | 108 | -95% (inactive) | 135 | -0.542 (inactive) | -6.4e-05 (inactive) | 0.00391 (inactive) | -2.84% (inactive) | 6.27% (inactive)
